Assay results gathered from unrelated publications.
Compare with care: the assays were run in different laboratories.
HTR2B: 5-hydroxytryptamine receptor 2B (HTR2B, Homo sapiens, UniProt P41595)
HTR2C: 5-hydroxytryptamine receptor 2C (HTR2C, Homo sapiens, UniProt P28335)
HLA class I histocompatibility antigen, B alpha chain: HLA class I histocompatibility antigen, B alpha chain (Homo sapiens, UniProt P01889)

COc1cc2c(cc1OC)-c1c(OC)c(OC)cc3c1[C@H](C2)N(C)CC3 — Ki (HTR2B; ligand displacement, radioligand): 216 nM
COc1cc(C(F)(F)F)c(OC)cc1C1CCCNC1 (centres unmarked) — EC50 (HTR2C; calcium signal, agonist): 71 nM
N#CC(C#N)=Cc1ccc([N+](=O)[O-])c(O)c1 — Kd (Casein kinase I isoform delta (CSNK1D, Homo sapiens, UniProt P48730); binding, SPR): > 50000 nM
CC[C@H](C)[C@H](NC(=O)[C@@H](N)CCC(=O)O)C(=O)N[C@@H](C)C(=O)N1CCC[C@H]1C(=O)N[C@H](C(=O)N[C@@H](CC(C)C)C(=O)N[C@@H](Cc1c[nH]cn1)C(=O)N[C@@H](CO)C(=O)N[C@H](C(=O)O)[C@@H](C)OP(=O)(O)O)C(C)C — Kd (Serine/threonine-protein kinase PLK1, polo-box (PLK1, Homo sapiens, UniProt P53350); binding, MST; pH 8): 27.2 nM
CCCCC1CNC2CCc3ccc(OC)cc3C12 (racemic) — Ki (HTR2B; ligand displacement, radioligand): 171 nM
CC[C@H](C)[C@H](NC(=O)[C@H](CCCNC(=N)N)NC(=O)[C@H](CC(N)=O)NC(=O)[C@H](Cc1ccccc1)NC(=O)[C@@H](NC(=O)[C@@H](N)Cc1ccc(O)cc1)[C@@H](C)O)C(=O)N[C@@H](Cc1c[nH]cn1)C(=O)N[C@@H](CCC(=O)O)C(=O)N[C@@H](Cc1ccccc1)C(=O)O — IC50 (HLA class I histocompatibility antigen, B alpha chain; cell-free assay): 44000 nM
COc1cc(CCNC(CO)c2ccccc2)c(OC)cc1C#N (centres unmarked) — EC50 (HTR2C; G protein activation, agonist, BRET): 2900 nM
CSCC[C@H](NC(=O)[C@H](CO)NC(=O)[C@H](CC(C)C)NC(=O)[C@H](CO)NC(=O)[C@H](Cc1c[nH]cn1)NC(=O)CNC(=O)[C@H](Cc1ccc(O)cc1)NC(=O)[C@H](CC(C)C)NC(=O)[C@@H](N)CCCNC(=N)N)C(=O)O — IC50 (HLA class I histocompatibility antigen, B alpha chain; cell-free assay): 583 nM
CC(C)CC[C@@H](O)[C@@H](C)[C@H]1CC[C@H]2[C@@H]3CC=C4C[C@@H](O)CC[C@]4(C)[C@H]3CC[C@]12C — Kd (Cholesterol side-chain cleavage enzyme, mitochondrial (CYP11A1, Homo sapiens, UniProt P05108); binding): 163 nM
CC(C)C[C@H](NC(=O)[C@@H]1CCCN1C(=O)[C@H](Cc1c[nH]c2ccccc12)NC(=O)[C@H](CC(=O)O)NC(=O)[C@H](Cc1ccc(O)cc1)NC(=O)[C@@H](NC(=O)[C@@H](N)Cc1ccc(O)cc1)C(C)C)C(=O)N[C@H](C(=O)N[C@@H](Cc1ccccc1)C(=O)O)[C@@H](C)O — IC50 (HLA class I histocompatibility antigen, B alpha chain; cell-free assay): 24200 nM
COc1cc(CCNC(c2ccccc2O)C2CC2)c(OC)cc1C#N (centres unmarked) — EC50 (HTR2C; calcium signal, agonist): > 10000 nM
